Source: ChEMBL document CHEMBL1129254, “3-[2-(N-phenylacetamide)]-1,5-benzodiazepines: orally active, binding selective CCK-A agonists” (J Med Chem, 1996)

Assays:
Cavia porcellus = species: Cavia porcellus; experiment: Relative efficacy determined by the maximal contraction observed at 30 uM, standardized to CCK-8; type: functional
Method in brief: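 Isolated guinea pig gallbladder contraction. Maximal contraction at 30 μM test ligand expressed relative to CCK-8 (1 μM) = 1.0; n ≥ 3.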

[1] = molecular target: T1, Cholecystokinin receptor type A (Cavia porcellus) (UniProt Q63931); experiment: In vitro agonist activity against Cholecystokinin type A receptor isolated from guinea pig gall bladder.; type: functional, tissue-based
T1 sequence (whole entry): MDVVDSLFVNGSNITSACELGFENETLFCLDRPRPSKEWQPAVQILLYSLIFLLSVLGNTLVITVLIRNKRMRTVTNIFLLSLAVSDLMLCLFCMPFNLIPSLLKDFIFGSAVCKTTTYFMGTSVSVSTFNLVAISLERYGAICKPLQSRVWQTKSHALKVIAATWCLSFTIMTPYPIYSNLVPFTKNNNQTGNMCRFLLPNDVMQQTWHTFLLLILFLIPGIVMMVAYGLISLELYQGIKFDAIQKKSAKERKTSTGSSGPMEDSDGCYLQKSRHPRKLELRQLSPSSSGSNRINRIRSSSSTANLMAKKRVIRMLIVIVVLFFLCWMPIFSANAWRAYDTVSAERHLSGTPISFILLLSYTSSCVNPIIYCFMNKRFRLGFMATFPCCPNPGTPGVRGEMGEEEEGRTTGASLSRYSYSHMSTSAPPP

Mus musculus [2] = experiment: Compound tested in vivo for mouse gallbladder emptying at 10 uM/kg, po; type: functional
[3] = molecular target: T2, Gastrin/cholecystokinin type B receptor (Homo sapiens, UniProt P32239); experiment: Binding affinity against human Cholecystokinin type B receptor in CHO-K1 cells using [125I]-Bolton-Hunter CCK-8 as radioligand; type: cell-based
T2 sequence (P32239 whole entry): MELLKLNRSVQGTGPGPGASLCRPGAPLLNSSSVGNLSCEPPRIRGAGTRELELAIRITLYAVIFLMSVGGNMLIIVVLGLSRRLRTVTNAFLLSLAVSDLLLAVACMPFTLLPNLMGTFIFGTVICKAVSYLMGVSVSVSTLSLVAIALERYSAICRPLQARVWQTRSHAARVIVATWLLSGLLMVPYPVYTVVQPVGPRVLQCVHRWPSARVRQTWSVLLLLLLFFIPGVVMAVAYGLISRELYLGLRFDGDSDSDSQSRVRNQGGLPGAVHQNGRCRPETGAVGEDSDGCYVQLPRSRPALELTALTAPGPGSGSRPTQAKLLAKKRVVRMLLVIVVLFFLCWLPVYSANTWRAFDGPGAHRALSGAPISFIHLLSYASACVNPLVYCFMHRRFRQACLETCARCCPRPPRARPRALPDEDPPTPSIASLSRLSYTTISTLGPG

Mus musculus [4] = experiment: Compound tested in vivo for mouse gallbladder emptying at 0.1 uM/kg, ip; type: functional
Mus musculus [5] = experiment: Compound tested in vivo for mouse gallbladder emptying at 1.0 uM/kg, po; type: functional
[6] = molecular target: T3, Cholecystokinin receptor type A (Homo sapiens, UniProt P32238); experiment: Binding affinity against human Cholecystokinin type A receptor in membrane preparation isolated from CHO-K1 cells stably transfected with cDNA of human CCK-A using [125I]-Bolton-Hunter CCK-8 as radioligand; type: cell membranes
T3 sequence (P32238 whole entry): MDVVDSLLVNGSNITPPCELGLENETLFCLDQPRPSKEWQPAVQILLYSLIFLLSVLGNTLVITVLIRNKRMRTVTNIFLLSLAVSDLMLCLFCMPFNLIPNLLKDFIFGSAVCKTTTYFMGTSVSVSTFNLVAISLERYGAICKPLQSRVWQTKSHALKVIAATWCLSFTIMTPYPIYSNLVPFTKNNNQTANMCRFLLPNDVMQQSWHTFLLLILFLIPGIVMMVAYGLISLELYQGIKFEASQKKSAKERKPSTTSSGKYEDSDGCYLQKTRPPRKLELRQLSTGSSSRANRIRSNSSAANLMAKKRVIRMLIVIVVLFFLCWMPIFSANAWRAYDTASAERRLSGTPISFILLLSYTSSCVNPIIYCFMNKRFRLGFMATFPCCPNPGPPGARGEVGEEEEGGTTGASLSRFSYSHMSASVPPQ

SMILES: CC(C)N(C(=O)CN1C(=O)C(NC(=O)Oc2ccccc2)C(=O)N(c2ccccc2)c2ccccc21)c1ccccc1 (configuration not stated)
- RE (Cavia porcellus): 0.2

SMILES: CCC1(CC(=O)Nc2ccccc2)C(=O)N(CC(=O)N(c2ccccc2)C(C)C)c2ccccc2N(c2ccccc2)C1=O (configuration not stated)
- ED50 [1]: 780 nM
- RE (Cavia porcellus): 0.6
- Activity (Mus musculus [2]): 42%
- IC50 [3]: 794 nM
- Activity (Mus musculus [4]): 68%
- Activity (Mus musculus [5]): 45%

SMILES: CC(C)N(C(=O)CN1C(=O)C(NC(=O)Nc2ccccc2)C(=O)N(c2ccccc2)c2ccccc21)c1ccccc1 (configuration not stated)
- ED50 [1]: 1600 nM
- RE (Cavia porcellus): 0.8
- Activity (Mus musculus [4]): 78%

SMILES: CC(C)N(C(=O)CN1C(=O)C(NC(=O)Cc2ccccc2)C(=O)N(c2ccccc2)c2ccccc21)c1ccccc1 (configuration not stated)
- RE (Cavia porcellus): 0.3

SMILES: CC(C)N(C(=O)CN1C(=O)C(OC(=O)Nc2ccccc2)C(=O)N(c2ccccc2)c2ccccc21)c1ccccc1 (configuration not stated)
- RE (Cavia porcellus): 0.2

SMILES: CC(C)N(C(=O)CN1C(=O)C(CC(=O)Nc2ccccc2)C(=O)N(c2ccccc2)c2ccccc21)c1ccccc1 (configuration not stated)
- ED50 [1]: 430 nM
- RE (Cavia porcellus): 0.5
- IC50 [6]: 155 nM
- IC50 [3]: 832 nM
- Activity (Mus musculus [4]): 63%
- Activity (Mus musculus [5]): 34%

SMILES: CC(C)N(C(=O)CN1C(=O)C(C)(NC(=O)Nc2ccccc2)C(=O)N(c2ccccc2)c2ccccc21)c1ccccc1 (configuration not stated)
- ED50 [1]: > 10000 nM
- RE (Cavia porcellus): 0.5
- IC50 [3]: 282 nM

SMILES: CC(C)N(C(=O)CN1C(=O)C(C)(CC(=O)Nc2ccccc2)C(=O)N(c2ccccc2)c2ccccc21)c1ccccc1 (configuration not stated)
- ED50 [1]: 200 nM
- RE (Cavia porcellus): 0.7
- Activity (Mus musculus [2]): 73%
- IC50 [6]: 75.9 nM
- IC50 [3]: 8320 nM
- Activity (Mus musculus [4]): 73%
- Activity (Mus musculus [5]): 36%

SMILES: CSCC[C@H](NC(=O)[C@H](Cc1ccc(OS(=O)(=O)O)cc1)NC(=O)[C@@H](N)CC(=O)O)C(=O)NCC(=O)N[C@@H](Cc1c[nH]c2ccccc12)C(=O)N[C@@H](CCSC)C(=O)N[C@@H](CC(=O)O)C(=O)N[C@@H](Cc1ccccc1)C(N)=O [SINCALIDE]
- ED50 [1]: 2 nM
- RE (Cavia porcellus): 1

SMILES: CC(C)N(C(=O)CN1C(=O)C(CC(=O)Nc2ccccc2)(Cc2ccccc2)C(=O)N(c2ccccc2)c2ccccc21)c1ccccc1 (configuration not stated)
- IC50 [6]: 389 nM
- IC50 [3]: 8910 nM
